In the EternaBench riboswitch data:

Test system: MS2 coat protein
Test: apparent Kd, MS2 coat protein; higher = weaker binding; RNA-MaP array
How it was run: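 Binding of fluorescently labeled MS2 coat protein, at 1.5 nM to 3 μM and room temperature, was measured with or without input ligand on designed RNAs transcribed on an Illumina sequencing chip from sequenced DNA templates. Apparent Kd was defined as the median of per-cluster binding-curve fits. No design measured on fewer than 10 clusters was kept.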

[1] = designed as: ON switch for flavin mononucleotide, no ligand
[2] = ligand present: flavin mononucleotide, designed as: ON switch for flavin mononucleotide
[3] = designed as: ON switch for theophylline, no ligand
[4] = ligand present: theophylline, designed as: ON switch for theophylline
[5] = designed as: OFF switch for flavin mononucleotide, no ligand
[6] = ligand present: flavin mononucleotide, designed as: OFF switch for flavin mononucleotide
[7] = designed as: OFF switch for theophylline, no ligand
[8] = ligand present: theophylline, designed as: OFF switch for theophylline
[9] = designed as: ON switch for tryptophan, no ligand
[10] = ligand present: tryptophan, designed as: ON switch for tryptophan

Row | Sequence | apparent Kd [1] | apparent Kd [2] | apparent Kd [5] | apparent Kd [6] | also measured
1 | GACGAGGAACCAAAGGAUAUACACAUAAACACAUGAGGAUCACCCAUGUAUUAGAGGAUAAACAUGUAGAAGGUUGAUACGGCGUG | 48.7 nM | 36.9 nM | – | – | –
2 | AUAACACAUGAGGAUCACCCAUGUAAGGAUACCAGUUUCUGAUUAAACCCUUGGCAGCCUAGAGAUAGUCAUGUAAUAACGGCGA | – | – | – | – | apparent Kd [3]: 11.9 nM; apparent Kd [4]: 19 nM
3 | CAGUAAGUAGGAUAUGUAUCAAGCUACAUGAGGAUCACCCAUGUGAACCCUAACAGCUGAACAGAAGGACUGUGUG | – | – | 156 nM | 198 nM | –
4 | AAUGGACGAGGAUAUACAUGAGGAUCACCCAUGUCACAGUGGGCUCACCGUUCGGGUAGUAGAAGGCGUUUCUA | – | – | 107 nM | 282 nM | –
5 | CUGACGAGCUUUUUGUCAGGUUGUGUAGAUACCAGUUCUCUGGUGAACCCUUGGCAGCUAACAACAUGAGGAUCACCCAUGUGAU | – | – | – | – | apparent Kd [7]: 83.7 nM; apparent Kd [8]: 326 nM
6 | AGUACAAUAUUAGGAUAUUGACAAAACAUGAGGAUCACCCAUGUAAGGCAAGUGCAAGGGAGAGUCAAGAAGGAAAACUGAGUU | 38.4 nM | 30 nM | – | – | –
7 | CAACUAAAGGAGAAGGCUAACAUGAGGAUCACCCAUGUCCGCGUGUCCGCUUAUAAUGCGCGCAUAGAGGAUAUCCCAAGUUUA | 21.4 nM | 13.6 nM | – | – | –
8 | AGGUGCAUCAAGAAGGAUGACAUGAGGAUCACCCAUGUACAAAAGGCGCGAUUUACAAAUCGUACAUAGGAUAUUGUGCAUGUU | 71.2 nM | 24.6 nM | – | – | –
9 | GUAUUCAUGACGGCCGCCACUGCAAGCCUCCUCAUGGCAGAUUGACAUGAGGAUCACCCAUGUCUCAGGACCGGGUCUGGCAUCC | – | – | – | – | apparent Kd [9]: 188 nM; apparent Kd [10]: 171 nM
10 | GACUACCAGUAAGGAUAUGCUCUUAUAAAAGGAGCAGAAGGUACCUGUGACGCCUACGGGCGACAUGAGGAUCACCCAUGUUCU | 692 nM | 386 nM | – | – | –
11 | UCAACAUGAGGAUCACCCAUGUCAUCGGCGUUCUCAGACACUAGAAGGAACAGGCGUAUCUGCGGUUAGGAUAUAGACACACAU | – | – | 31.3 nM | 31 nM | –
12 | GCCCGUUAUUAGAAGGGUAUUCGGAUAUGCAUUCCUUACAUGAGGAUCACCCAUGUACCGCGAGUACAGGAUAUAAAACCGCCA | – | – | 75.2 nM | 69.7 nM | –
13 | CUUAAGUGAGGAUAUCGUGGGACUACAUUAAUGAGAAUCAGCGAGAAGGCACAUGAGGAUCACCCAUGUGGUAA | – | – | 18.6 nM | 76.2 nM | –
14 | CUGCGCUCGAAGAAGGGCUGCCACAUGAGGAUCACCCAUGUCACUGACACCGAAGUUAGAAAGUAGCAGGAUAUUCAGGGUCCU | 49.2 nM | 32.4 nM | – | – | –
15 | AUAGUGCGGCUGAAGGAUAUGGAACCCGCGACAUGAGGAUCACCCAUGUACUUAAGCGACAUUUGCCAGAAGGUCAAGCAUUCCAU | 13.3 nM | 11.2 nM | – | – | –
16 | GAAGACAUGAGGAUCACCCAUGUUACACACCGAGGACCGGUACGGCCGCCACUCGUAGGCCCUCGGCUCACCUGAGAUCCGCAUC | – | – | – | – | apparent Kd [9]: 23.8 nM; apparent Kd [10]: 22.6 nM
17 | GCUAUGAACGUAGGAUAUGAAGCCUGGCUUGGUUCAGAAGGACGUGAGUAAGUGAGGUCCUGACAUGAGGAUCACCCAUGUACA | – | – | 23.9 nM | 31.7 nM | –
18 | GGGCGACUAGGAUAUACAGGAAGUUAAUGAGUGUCAAAGAAACAUGAGGAUCACCCAUGUAGAAGGAGUGCUAU | – | – | 11.2 nM | 12.6 nM | –
19 | UAGAUCCCAGUCAGGAUAUCCAGGGAGAAUAGGAGGGAGAAGGGACAUGAGGAUCACCCAUGUAUGCGACUACC | – | – | 7.91 nM | 8.92 nM | –
20 | UACUCAAGAGUAAGGAUAUAGAACCAAAUAGCGGACUAGAAGGUACAUGAGGAUCACCCAUGUCAAAGACAGAA | – | – | 7.44 nM | 7.19 nM | –
21 | UAUUGGAUAGGAUAUACAUGAGGAUCACCCAUGUUUUCAUUGGACGAGGACGCUCUUCGUAGAAGGAUCGGCUA | – | – | 10.8 nM | 10.2 nM | –
22 | CAGGGAAGAUGAGGAUAUCAUAGGAGGAUAUGUCGACACAUGAGGAUCACCCAUGUCGCUUACGUUGAGAAGGCAUUGACGUGU | – | – | 13.2 nM | 11.3 nM | –
23 | AGGUCGAAACUAGGAUAUCUUCACUAUGUCAGAAGAGAAGGAGUAGAGCAUGACAGUGAUAGUACAUGAGGAUCACCCAUGUUA | – | – | 18.8 nM | 15.7 nM | –
24 | AUGGAACAUGAGGAUCACCCAUGUGAUGAUACCAGAUUAACGCUUAUCCCUUGGCAGCAUGUCCGCCCUCAACCUGUGGCGUAUU | – | – | – | – | apparent Kd [3]: 22.2 nM; apparent Kd [4]: 26.1 nM
25 | AGCCUGGAAGCAGGAUAUGGGAUACAUGAGGAUCACCCAUGUAAGAUAAUAGGGCAACGAAGAAGCCAGAAGGGCUCGAGGUAA | 16.2 nM | 13.1 nM | – | – | –
26 | UCCCAGCAAGGAUAUACAUGAAAAGGUAAAGAAGAAAAGAAACAUGAGGAUCACCCAUGUAGAAGGUGCAAGAG | – | – | 15.5 nM | 18.4 nM | –
27 | CGCCGUGAUUAGAAGGGUGGUGGGAAUCUUAUCACAGGAUAUAAAUAGGGCCGCUACAUGAGGAUCACCCAUGUCCUCCGGUCA | – | – | 200 nM | 165 nM | –
28 | GAUGGCCUAGGAUAUACGCGUUGGUUGGCUCGUCACGAUACACAUGAGGAUCACCCAUGUAGAAGGAGGAGAGU | – | – | 10.5 nM | 11.7 nM | –

Row | Sequence | apparent Kd [1] | apparent Kd [2] | apparent Kd [5] | apparent Kd [6] | also measured
29 | CGGCGGGACUCACAUGAGGAUCACCCAUGUUUAAAGGGUCAAAAGGAUAUGAAAACAGCAAGUAAUCAGAAGGUUUACCUAGUG | – | – | 14.5 nM | 15.8 nM | –
30 | UACCCAUUAGAGAAGGUUGACGCCCUAGUUGUCAAAGGAUAUCUCCUCGAGGCUACACAUGAGGAUCACCCAUGUUCACAGGUC | – | – | 9.35 nM | 8.92 nM | –
31 | UUCCUGAAAGGAUAUACCUGGCCCGUGAACUGGAUAAAAGCACAUGAGGAUCACCCAUGUAGAAGGUUCGAUUA | – | – | 7.14 nM | 7.02 nM | –
32 | AAGACGGUUCAGAAGGUCUCUAAGCAGGUUACAGAAGGAUAUGAUGCGGACACAUGAGGAUCACCCAUGUUCUAGGGUACCCUA | 22.1 nM | 19 nM | – | – | –
33 | UUGUACGAAACUGAUACCAGCCAGCAAUGCCACCAAGAGCACAUGAGGAUCACCCAUGUUGGCCCUUGGCAGCAGGACAAUAAGC | – | – | – | – | apparent Kd [7]: 8.63 nM; apparent Kd [8]: 9.47 nM
34 | AAUGUACAUGAGGAUCACCCAUGUCGUCUACUUAGAGGAUAUGAUUGGUUACCCAGCUGAUCAGAAGGCUACCGUC | 14.1 nM | 11.9 nM | – | – | –
35 | GGCGACAUGAGGAUCACCCAUGUGACACCUCGAGGACCGGUACGGCCGCCACUCGUAACCUGCACUAUAGCUACCACGAUUAGCC | – | – | – | – | apparent Kd [9]: 193 nM; apparent Kd [10]: 42.4 nM
36 | AUAAAACUAAUACAUGAGGAUCACCCAUGUGAAACACAUACGAGAAGGGCGACAGUCUCAUACACGCAGGAUAUCGGCUAAACG | 10.8 nM | 9.95 nM | – | – | –
37 | GUUUCCUCAGGAUAUUACUGCCGGGACAUGAGGAUCACCCAUGUGGCCUCCGUAAGGCUAUAAGAAGGGAGGCGUC | – | – | 111 nM | 157 nM | –
38 | CACCCGUCGACUUAGGAUAUACUGUUGUGAACAUGAGGAUCACCCAUGUAUUAAGCUAGAACGAAGUAGAAGGAAGUUUUCCUUGC | 15.6 nM | 13.1 nM | – | – | –
39 | UAGAAAUCCUUGCAGGAUAUGUUGGAGUCUACAUGAGGAUCACCCAUGUUUAGUAGCAGGCGACGACAGAAGGGCAAUCUCAUGAU | 23.6 nM | 9.18 nM | – | – | –
40 | GUGAUACAUGAGGAUCACCCAUGUUAAGGUCUUGCAGGAUAUCCAGAACUCGAGAUAGAUGGAGAAGGGCAUGCAU | 12.6 nM | 9.76 nM | – | – | –
41 | AGACAUGAGGAUCACCCAUGUUUGUGUAUCUGACCGCGCACUAGAAGGGAUUGGACAACUUACUAUCAGGAUAUAGACAACGGU | 8.4 nM | 6.95 nM | – | – | –
42 | AUUGUGUAAGGAUAUUAUAGAAGAGGUAGGCAACUUCUGAAUAAGAAGGUACAUGAGGAUCACCCAUGUUCAAU | – | – | 11.7 nM | 12.1 nM | –
43 | UGCCUAUACCAGAAGGGCGUACGGGAAAACAUGAGGAUCACCCAUGUGAGAUCAUCAUCGCUAGCGCAGGAUAUGGAAGUUCGG | – | – | 25 nM | 29.4 nM | –
44 | GUAACUCAGGUCAGGAUAUUCGAGUAAGGGAAAACGAAGAAGGGACAUGAGGAUCACCCAUGUAACACGACUAU | – | – | 18.1 nM | 86.3 nM | –
45 | CAAGUCGGCAAGGAUAUGAAACGUAUUACAGAUUCAGAAGGUGCUACAUGAGGAUCACCCAUGUGGUCAAUACC | – | – | 6.76 nM | 13.1 nM | –
46 | AUGUAGAAUCUAGGAUAUGCGAGAAACUGCGAAGCAGAAGGAGACUUGUACAUGAGGAUCACCCAUGUCCCGGGCGUCCCAACU | – | – | 17.7 nM | 24.2 nM | –
47 | AAAGAUUCCUGAACGCCGCAUACCGAUGAUACCAGCCAACGGAAAGGCCCUUGGCAGCAUUAAACAUGAGGAUCACCCAUGUCUA | – | – | – | – | apparent Kd [7]: 11.8 nM; apparent Kd [8]: 13.9 nM
48 | UAAGGACUUAUAGGAUAUGCAAACAUGAGGAUCACCCAUGUGAACCACGAAAUGACGCAGAAUAAGCAGAAGGAUAGUACGUAC | 32.7 nM | 25.5 nM | – | – | –
49 | CGAGCAAGAGGAUAUACGAAGACGGUAUGAGUCAACCUCAAACAUGAGGAUCACCCAUGUAGAAGGCUUCUCAU | – | – | 7.46 nM | 9.74 nM | –
50 | CGGUCCACUGAGAAGGCUCACUCCAUGCCGAGGAGAGGAUAUCAAACCUAUAUUGCACGCAGCGAACAUGAGGAUCACCCAUGU | 11 nM | 8.73 nM | – | – | –
51 | GCCAGCAGUACAUGAGGAUCACCCAUGUCCCUUGUACUUUUAUAGGAUAUACGAGUGGCUACCAUGUAGAAGGAUAGAAUUGUC | – | – | 932 nM | 606 nM | –
52 | GCGGAACAUGAGGAUCACCCAUGUCAGGAUAUACGCACGGAGUAGGAGGAGGCCUAUGGUAGAAGGGACAGUGA | – | – | 10.8 nM | 10.2 nM | –
53 | GUGUUACAUGAGGAUCACCCAUGUGUCUGAUGUCAAGGAUAUGACUCUUCCUUCACAAAGUCAGAAGGUGAUAUCA | 66.2 nM | 12.8 nM | – | – | –
54 | UCAAGGUCAGGAUAUUUAUACAGUCGAUUACGAGGAUGUCGAAAGAAGGGACAUGAGGAUCACCCAUGUGGUAC | – | – | 43 nM | 57.7 nM | –
55 | GAACCGUUUGAGAAGGUACACAUUCAGGUCGGUACUGGACAUGAGGAUCACCCAUGUGCCGGUGGUAAGGAUAUCAGAUGAGCU | – | – | 10.5 nM | 10.4 nM | –
